# Myeloid diff 2 = induction of myeloid progenitor differentiation, primary screen, cell-based, flow cytometry, MLPCN library | ER-HoxA9 myeloid progenitors, lysozyme-GFP differentiation | calls only at 10 µM | 360,000 compounds, 1% hits | AID 624256, 2012;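 active = normalized GFP-positive differentiation at or above the plate's own cutoff, the solvent-only control mean plus 3 SD; inconclusive = no clear call, values can overlap the other calls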;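 also: cells exposed to compound for four days before flow analysis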
# XiGFP reactiv = activators of inactive X chromosome reactivation, primary screen, imaging, XiGFP fibroblasts, GFP high-content imaging, set 2; XiGFP mouse fibroblasts, % GFP-positive cells imaging, 3 d; cells co-treated with 5-aza-dC sensitizer; scaled so ellipticine positive control = 100%; activation, % at 7.58 µM; 360,000 compounds, 0.055% hits;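 active = mean normalized replicate activation at least 10% and every replicate at or above 10%; inconclusive = only one of the two criteria met; inactive = mean below 10% and not all replicates reach 10%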;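 also: 0% = median of on-plate neutral control wells and 100% = ellipticine 6 µM median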
#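 Assay system – SV40-immortalized XiGFP fibroblast cells, line 68-5-11 · Buffer or medium – DMEM supplemented with 5-aza-dC as sensitizing agent · Dosing – one concentration, pinned · Benchmarks – positive control ellipticine, 6 µM final · Times – 3 days compound exposure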
# ABCB6 inh MLPCN = ABCB6 transporter inhibitors, primary screen, K562-ABCB6 cells, flow cytometry, MLPCN library. ATP-binding cassette sub-family B member 6 (Homo sapiens), Q9NP58. K562-ABCB6 porphyrin accumulation, 1 h; stronger effect = lower value. fluorescence ratio to DMSO, % at 10 µM. AID 602162, 2011. 360,000 compounds, 0.19% hits;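 active = fluorescence ratio to DMSO below 75%, the collection mean minus 3 SD; inconclusive = too few cells collected in the well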;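 also: signal is porphyrin accumulated inside mitochondria; 100% equals median channel fluorescence of DMSO control wells; lower ratio means ABCB6 inhibition with less porphyrin fluorescence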
# Target sequence (Q9NP58 whole entry, looked up): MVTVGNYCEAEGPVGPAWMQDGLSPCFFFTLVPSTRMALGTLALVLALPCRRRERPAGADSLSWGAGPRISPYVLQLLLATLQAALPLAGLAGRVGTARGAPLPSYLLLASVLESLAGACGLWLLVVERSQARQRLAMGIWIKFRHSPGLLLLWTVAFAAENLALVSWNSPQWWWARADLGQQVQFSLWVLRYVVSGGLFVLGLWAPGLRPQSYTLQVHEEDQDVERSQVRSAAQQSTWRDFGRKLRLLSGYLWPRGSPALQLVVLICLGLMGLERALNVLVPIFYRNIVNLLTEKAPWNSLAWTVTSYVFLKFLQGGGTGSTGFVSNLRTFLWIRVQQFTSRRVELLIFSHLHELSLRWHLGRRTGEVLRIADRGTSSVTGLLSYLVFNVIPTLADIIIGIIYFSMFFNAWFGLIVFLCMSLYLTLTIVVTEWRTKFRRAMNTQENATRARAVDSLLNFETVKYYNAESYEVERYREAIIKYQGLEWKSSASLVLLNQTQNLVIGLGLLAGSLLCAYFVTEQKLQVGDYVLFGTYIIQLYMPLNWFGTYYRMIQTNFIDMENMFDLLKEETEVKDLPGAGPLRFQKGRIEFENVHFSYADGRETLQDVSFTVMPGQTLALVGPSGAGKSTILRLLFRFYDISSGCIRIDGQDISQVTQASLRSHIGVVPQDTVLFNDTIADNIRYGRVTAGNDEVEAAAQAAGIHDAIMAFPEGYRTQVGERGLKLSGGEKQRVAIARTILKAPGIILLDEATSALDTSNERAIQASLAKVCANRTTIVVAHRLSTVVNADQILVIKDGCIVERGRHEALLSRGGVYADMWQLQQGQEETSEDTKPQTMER
# The depositor's hits bear a star; i = inactive; u = inconclusive; x = not tested or not shown; + = active, no number; ! = not confirmed by another sample. This excerpt belongs to a sample that is enriched for hits.
SMILES,Myeloid diff 2,XiGFP reactiv,ABCB6 inh MLPCN
Cc1nc(N2CCc3ccccc3C2)[nH]c(=O)c1Cc1ccccc1,i,0.0,99.0
CCN(CC)S(=O)(=O)c1cc(C(=O)O)ccc1Cl,i,x,100.0
CCC(=O)N(C)C[C@H]1Oc2cc(-c3cncnc3)ccc2S(=O)(=O)N([C@@H](C)CO)C[C@@H]1C,x,-1.1,x
CCOc1ccc(CN2C(=O)c3ccccc3C2=O)cc1C(=O)Nc1nnc(SCC)s1,i,0.0,95.0
CCCCCCN1C[C@H](O)[C@@H](n2cc(C3CC3)nn2)C[C@@H]1c1ccc(OC)cc1,+,0.1,96.0
NNC(=O)c1cc2c(s1)CCCCCC2,+,x,112.0
O=C(O)CCC(=O)Nc1ccc(S(=O)(=O)c2ccc(NC(=O)CCC(=O)O)cc2)cc1,i,0.0,100.0
Cc1sc2nc(SCC(=O)c3cccs3)n(Cc3ccco3)c(=O)c2c1C,+,x,103.0
COc1ccc(S(=O)(=O)N[C@H](C(=O)N2CC[C@@]3(O)CCCC[C@H]3C2)c2ccccc2)cc1,i,x,94.0
Cc1cccc(NC(=S)NC2CCCC2)c1,i,-0.1,97.0
CCn1c(-c2ccc[nH]c2=O)nc2ccccc21,+,0.0,i
CO[C@H]1CN(C)C(=O)c2cc(NS(C)(=O)=O)ccc2OC[C@H](C)N(Cc2cccnc2)C[C@@H]1C,x,0.1,x
CC(Oc1ccccc1)C(=O)Nc1nc(-c2ccccn2)cs1 (stereo not given),i,0.0,93.0
CC(=O)Nc1cc(-c2ccc(N3CCN(C)CC3)cc2)cn2c(-c3ccc(F)c(Cl)c3)cnc12,u,0.0,109.0
Cc1cc(S(=O)(=O)NC[C@H]2O[C@@H](n3cnc4c(N)ncnc43)[C@H](O)[C@@H]2O)c(C)s1,i,0.4,98.0
CN1C(=O)c2cc(NC(=O)c3ccc(Cl)cc3)ccc2OC[C@H]2O[C@H](CC(=O)O)CC[C@@H]21,x,0.2,x
Cc1noc(C)c1NC(=O)Nc1ccc2c(c1)C(=O)N([C@H](C)CO)C[C@@H](C)[C@H](CN(C)C(=O)c1ccccc1)OCCCC[C@H](C)O2,x,0.0,x
COc1cc2c3nnc(-c4ccc(F)cc4)c-3cn(Cc3ccc(F)cc3)c2cc1OC,i,2.9,137.0
Cc1noc(C)c1NC(=O)Nc1ccc2c(c1)C(=O)N([C@H](C)CO)C[C@@H](C)[C@@H](CN(C)Cc1ccccc1)OCCCC[C@H](C)O2,x,0.4,x
CN1/C(=C/c2cccc[n+]2CCO)Sc2ccccc21,i,0.3,115.0
COc1ccc(CCNc2nc(-c3ccc(F)cc3)c(CC(=O)O)s2)cc1OC,+,0.1,113.0
COc1cc(/C=C(\C#N)c2nc3ccccc3o2)ccc1O,+,18.0*,229.0
CN(C)CCCNC(=O)C[C@H]1C=C[C@H](NC(=O)c2ccccc2F)[C@@H](CO)O1,x,-0.2,x
Cc1cc(Br)ccc1SCC(=O)OCC(=O)c1c(N)n(C)c(=O)n(C)c1=O,+,x,97.0
Cc1cc(C(=O)N/N=C/c2ccc([N+](=O)[O-])s2)c2ccccc2n1,+,0.0,106.0
SMILES,Myeloid diff 2,XiGFP reactiv,ABCB6 inh MLPCN
CC(C)NC(=O)N(C)C[C@H]1Oc2ccc(NS(=O)(=O)c3ccc(F)cc3)cc2CC(=O)N([C@H](C)CO)C[C@H]1C,x,0.1,x
O=C1/C(=C\c2ccc(Cl)cc2)CCC1CNc1ccc(Cl)cc1 (stereo not given),+,0.0,98.0
COc1cc(-c2cc(-c3ccccc3)nc(SCC(=O)Nc3nccs3)c2C#N)cc(OC)c1OC,+,x,101.0
C/C=C/c1ccc([C@H]2[C@@H](CO)N(CC3CC3)C23CN(S(C)(=O)=O)C3)cc1,x,0.0,x
COc1ccc(Cn2cc3c(-c4ccc(F)cc4)nnc-3c3cc(OC)c(OC)cc32)cc1,+,80.5*,120.0
CCCCn1c(NC(=O)c2ccccc2)c(C#N)c2nc3ccccc3nc21,+,x,146.0
COC(=O)C1=C(C)NC(=S)NC1/C=C/c1ccccc1 (stereo not given),i,0.0,98.0
Cc1cc(SCC(=O)OCC(=O)c2c(N)n(C)c(=O)n(C)c2=O)c(C)cc1Br,i,0.0,106.0
C[C@H]1CN([C@@H](C)CO)C(=O)c2cc(C#CC3CC3)cnc2O[C@H]1CN(C)Cc1cccc(C(=O)O)c1,x,0.0,x
Cc1ccc(NC(=O)Cn2nnc(C(=O)NCc3ccccc3)c2N)cc1C,i,x,100.0

# Screens as filed in PubChem.
